# Screening results from PubChem BioAssay.
# TIM10 inh = growth inhibitors of TIM10 yeast strain. actives 1.4% (n = 330,000). inhibition, % at 10 µM. S. cerevisiae TIM10 strain growth, BacTiter-Glo luminescence, 24 h;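 active means inhibition of 40% or more at the single tested concentration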;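 further: wild-type TIM10 isogenic control strain grown at permissive 25 °C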
# UPR XBP1 act = activators of adaptive arm of unfolded protein response (XBP1). CHO-XBP1 luciferase reporter, IRE1-XBP1 UPR activation, luminescence; percent of tunicamycin response, DMSO as zero. activation, % at 20 µM. actives 0.33% (n = 330,000);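 active means versus positive control, 20 µM dose yields 30% or more activation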;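 further: 100% = tunicamycin at 10 µg/mL and 0% = DMSO only wells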
#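 Assay system: CHO-XBP1 luciferase reporter cells; Schedule: 6 h treatment, 37 °C; Detection: glow luminescence from Steady-Glo reagent; Benchmarks: high control tunicamycin 10 µg/mL final, low control DMSO vehicle only.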
# CHOP UPR activ = activators of apoptotic arm of unfolded protein response (CHOP) | CHO-CHOP luciferase reporter, UPR activation, luminescence; percent of tunicamycin response over DMSO baseline | activation, % at 10 µM | actives 0.34% (n = 330,000) | AID 449763;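 active means at 10 µM dose, activation of 40% or more, normalized to positive control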;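 further: 100% = tunicamycin at 10 µg/mL and 0% = DMSO alone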
#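 assay system = CHO CHOP reporter cells | amount = 500 CHO-CHOP cells per well | buffer or medium = F12 with 10% FBS | incubation = 16-18 h cell attachment, then 6 h compound exposure, 37 °C | detection = luminescence read with Steady-Glo | read-out = percent activation relative to tunicamycin control | controls = tunicamycin high control, DMSO low control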
# tim10-1 inh = growth inhibitors of tim10-1 mutant yeast; AID 463190; S. cerevisiae tim10-1 ts strain growth, BacTiter-Glo, 24 h; inhibition, % at 20 µM; actives 2.2% (n = 330,000);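 active means inhibition of at least 40%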;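 further: mutant grown at 25 °C; 0% = DMSO wells with yeast and 100% = wells holding no yeast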
# tim23-1 inh = tim23-1 yeast growth inhibition | S. cerevisiae tim23-1 growth, BacTiter-Glo luminescence, 24 h | inhibition, % at 20 µM | actives 1.3% (n = 330,000);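 active means growth inhibition of the mutant yeast at or above 50%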;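 further: temperature-sensitive mutant grown at 25 °C; plate controls were DMSO-treated mutant yeast for no effect and medium wells lacking yeast for full effect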
# tim10-1 conf = tim10-1 yeast growth inhibition, confirmed; shares compounds with tim10-1 inh; S. cerevisiae tim10-1 ts strain growth, BacTiter-Glo, 24 h; inhibition, % at 20 µM; actives 56% (n = 7,400); AID 463213;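 active means inhibition of yeast growth at or above a set limit in either of two repeat tests at 20 µM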;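 further: tim10-1 mutant grown at permissive 25 °C to find synthetic lethal compounds; 0% = DMSO yeast wells and 100% = medium wells without yeast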
# tim10 confirm = TIM10 yeast growth inhibition, confirmed; shares compounds with TIM10 inh; actives 63% (n = 4,600); inhibition, % at 10 µM; S. cerevisiae tim10 strain growth, BacTiter-Glo luminescence, 24 h;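 active means inhibition of yeast growth at or above a set limit in either of two replicates at 10 µM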;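 further: this counterscreen used the strain with wild-type TIM10; 0% = yeast with DMSO and 100% = medium wells lacking yeast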
# * marks the source's active call; other numbers are inactive results; . = no result shown. The list is not random: actives were taken first. Their share in the collection is about 3.9%.
SMILES,TIM10 inh,UPR XBP1 act,CHOP UPR activ,tim10-1 inh,tim23-1 inh,tim10-1 conf,tim10 confirm
Cc1ccc(Cc2cnc(NC(=O)C3CCCO3)s2)cc1 (stereo not drawn),19,-4,2,24,33,.,.
CC(C)N1CCN(Cc2cc3ccccc3[nH]2)CC1CCO (stereo not drawn),-12,-5,-1,12,2,.,.
Cc1ccc(/C(N)=N/OC(=O)COc2ccccc2Cl)cc1,40,0,4,61*,50,42*,43*
COC(=O)CSc1nnc(C)n1-c1ccc(C)cc1,5,-1,0,16,9,.,.
CC1CCCCN1S(=O)(=O)c1ccc2c(c1)CCN2C(=O)C1CCC1 (stereo not drawn),44*,-1,-1,42*,-19,40*,20
COc1ccc(C2(NC(C)=O)CCN(Cc3cccnc3)CC2)cc1,-10,-4,-1,0,1,.,.
Cc1ccc(NC(C#N)c2ccccc2OCc2ccccc2)cc1 (stereo not drawn),28,2,7,12,38,.,.
COc1cc(C(=O)Oc2ccc3ccc(O)cc3c2)cc(OC)c1OC,42*,4,5,47*,44,32*,39*
CC(C)c1ccc(/C=N/NC(=O)c2ccc(-n3cnnn3)cc2)cc1,12,4,2,26,20,.,.
Nc1nonc1-n1nnc(C(=O)N/N=C/c2ccoc2)c1-c1ccccc1,2,-1,0,19,11,.,.
CC(Oc1ccc(Cl)cc1)C(=O)N1CCN(C(=O)c2ccco2)CC1 (stereo not drawn),25,-2,3,30,41,.,.
CN(C)S(=O)(=O)N1CCN(c2ccccc2Cl)CC1,6,4,1,7,20,.,.
Cc1ccc(C(=O)N2CCCC(C(=O)Nc3cccc(-c4ccc(F)cc4)c3)C2)cn1 (stereo not drawn),0,-3,3,11,8,.,.
Nc1nc(N)nc(-c2cccc(Cl)c2)n1,13,7,5,17,3,.,.
O=C(NC(=S)Nc1ccccc1Br)C1CCCC1,39,2,4,39,48,.,.
O=C(N/N=C/c1cc2c(cc1Cl)OCO2)c1ccncc1,4,-2,2,1,10,.,.
COc1ccc([C@H]2CC(=O)C=C(c3ccc(C)c(F)c3)C2)cc1,-1,0,3,17,31,.,.
CCc1ccc(C(=O)CN(C#N)c2nc(C)cc(C)n2)cc1,48*,3,7,42*,35,15,-36
Cc1ccc(S(=O)(=O)NCC(=O)OCc2csc(-c3ccccc3)n2)cc1,4,-1,2,33,40,.,.
CCN(CC)c1ccc(/C=N/NC(=S)NCc2ccc(OC)cc2)cc1,45*,2,0,45*,12,27,42*
C#CCOCCOCCOCCNc1nc(OC)nc(N2CCN(C(=O)[C@H](CCC(=O)O)n3cc(C(N)CO)nn3)CC2)n1 (stereo partly drawn),5,5,-1,22,19,.,.
CCOC(=O)C1CCCN(C2=NC(=O)/C(=C/c3ccc(N(C)C)cc3)S2)C1 (stereo not drawn),18,4,3,27,36,.,.
N/C(Cc1cccc2ccccc12)=N\OC(=O)c1ccc2c(c1)OCO2,60*,0,1,48*,20,39*,32*
O=C(Nc1ccccc1C(=O)NCc1ccccc1)c1ccccc1,46*,-1,-1,47*,36,42*,27
Cc1ccc(NC(=O)CN2C(=O)CC(C)S(=O)(=O)c3ccccc32)cc1 (stereo not drawn),8,-2,1,26,20,.,.
SMILES,TIM10 inh,UPR XBP1 act,CHOP UPR activ,tim10-1 inh,tim23-1 inh,tim10-1 conf,tim10 confirm
Cc1cccc(NC(=O)c2ccc([N+](=O)[O-])s2)c1C,61*,2,-1,66*,16,55*,53*
CC(c1ccco1)N(C(=O)C12CC3CC(CC(C3)C1)C2)c1ccccn1 (stereo not drawn),46*,0,1,43*,44,36*,-24
O=Cc1coc2c(ccc3ccccc32)c1=O,58*,9,0,41*,44,34*,78*
Cc1scc(-c2n[nH]c(=S)n2C(C)c2ccccc2)c1C (stereo not drawn),43*,1,0,42*,37,29,10
O=C(NC1=NCCS1)c1sc2cc(Cl)cc(Cl)c2c1Cl,45*,3,3,50*,43,25,6
CCOC(=O)C1(CCCc2ccccc2)CCN(C(=O)CCc2cnn(C)c2)CC1,43*,1,-2,53*,39,41*,31
CCOC(=O)c1ccc(N2C(=O)CC(Sc3nnc(C)s3)C2=O)cc1 (stereo not drawn),65*,-3,-1,55*,38,78*,60*
COc1ccccc1N1CCN(C(=O)c2ccc3[nH]c4c(c3c2)CC(C)CC4)CC1 (stereo not drawn),49*,5,0,53*,24,38*,36*
CN(C)S(=O)(=O)c1cccc(CNCC2COc3ccccc3O2)c1 (stereo not drawn),10,-3,3,-5,4,.,.
CCCCS(=O)(=O)/C=C\C=C/S(=O)(=O)CCCC,59*,-10,-12,70*,43,42*,61*
Cc1ccc(C)c(NC(=S)NCCSc2ccc(Cl)cc2)c1,19,-1,2,26,17,.,.
S=c1[nH]nc(Cc2cccs2)n1-c1ccccc1,4,-1,0,-14,14,.,.
C=CCNCc1ccccc1[N+](=O)[O-],-4,-2,0,-17,-2,.,.
COCc1nc2ccccc2n1Cc1ccccc1C,9,1,-1,26,2,.,.
COc1cccc(N2CCN(CC(=O)Nc3nc4c(s3)CC(C)CC4)CC2)c1 (stereo not drawn),40*,-2,1,40*,37,20,29
O=C(CCNC(=O)c1ccc(Cl)cc1)Nc1ccc(S(=O)(=O)N2CCCCC2)cc1,10,-3,-2,13,-1,.,.
C=CCNc1nnc(SC2CC(=O)N(c3ccc(OCCC)cc3)C2=O)s1 (stereo not drawn),68*,-4,1,63*,46,74*,69*
Cc1ccsc1C(=O)N/N=C/C=C/c1ccccc1[N+](=O)[O-],62*,2,3,48*,49,48*,-19
COc1ccc(CN2[C@@H](CC(C)=O)c3ccc(/C=C/C(C)=O)cc3S2(=O)=O)cc1,55*,0,0,55*,48,51*,55*
COc1ccc(Cn2c(-c3ccc(Br)cc3)c[n+]3ccccc23)cc1,55*,7,6,48*,8,30*,25
O=C(Nc1ccccc1)Nc1ccc(Br)c(Cl)c1,-4,9,4,-8,-11,.,.
